Our source for the IC50, inhibition and Activity values is ChEMBL document CHEMBL5096236, “Development of Fluorinated Peptoid-Based Histone Deacetylase (HDAC) Inhibitors for Therapy-Resistant Acute Leukemia” (J Med Chem, 2022).

For assay [1], the target named is Histone deacetylase 1 (Homo sapiens, UniProt Q13547). The assay can be described thus: Inhibition of recombinant human C-terminal FLAG/His-tagged HDAC1 (1 to 482 residues) expressed in Sf9 insect cells using Z-Lys(Ac)-AMC as fluorogenic substrate incubated for 90 mins by microplate reader analysis.
Histone deacetylase 1, sequence (Q13547 whole entry, the tested form may be a part): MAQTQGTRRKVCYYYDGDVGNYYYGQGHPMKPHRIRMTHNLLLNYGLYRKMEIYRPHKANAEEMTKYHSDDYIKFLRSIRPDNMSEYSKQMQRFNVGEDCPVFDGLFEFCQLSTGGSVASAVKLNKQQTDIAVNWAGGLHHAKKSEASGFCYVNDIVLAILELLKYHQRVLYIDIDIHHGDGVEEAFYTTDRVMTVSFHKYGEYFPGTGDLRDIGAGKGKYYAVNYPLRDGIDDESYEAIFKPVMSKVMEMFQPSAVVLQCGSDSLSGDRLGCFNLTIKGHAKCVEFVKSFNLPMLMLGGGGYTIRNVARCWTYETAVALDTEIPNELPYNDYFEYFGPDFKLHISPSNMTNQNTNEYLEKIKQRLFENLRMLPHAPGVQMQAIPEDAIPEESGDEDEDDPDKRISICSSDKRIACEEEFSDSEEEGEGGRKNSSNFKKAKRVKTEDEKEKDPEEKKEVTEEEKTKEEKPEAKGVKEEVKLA
Assay [2] addresses T1, Protein deacetylase HDAC6 (Homo sapiens, UniProt Q9UBN7).
T1 sequence (Q9UBN7 whole entry): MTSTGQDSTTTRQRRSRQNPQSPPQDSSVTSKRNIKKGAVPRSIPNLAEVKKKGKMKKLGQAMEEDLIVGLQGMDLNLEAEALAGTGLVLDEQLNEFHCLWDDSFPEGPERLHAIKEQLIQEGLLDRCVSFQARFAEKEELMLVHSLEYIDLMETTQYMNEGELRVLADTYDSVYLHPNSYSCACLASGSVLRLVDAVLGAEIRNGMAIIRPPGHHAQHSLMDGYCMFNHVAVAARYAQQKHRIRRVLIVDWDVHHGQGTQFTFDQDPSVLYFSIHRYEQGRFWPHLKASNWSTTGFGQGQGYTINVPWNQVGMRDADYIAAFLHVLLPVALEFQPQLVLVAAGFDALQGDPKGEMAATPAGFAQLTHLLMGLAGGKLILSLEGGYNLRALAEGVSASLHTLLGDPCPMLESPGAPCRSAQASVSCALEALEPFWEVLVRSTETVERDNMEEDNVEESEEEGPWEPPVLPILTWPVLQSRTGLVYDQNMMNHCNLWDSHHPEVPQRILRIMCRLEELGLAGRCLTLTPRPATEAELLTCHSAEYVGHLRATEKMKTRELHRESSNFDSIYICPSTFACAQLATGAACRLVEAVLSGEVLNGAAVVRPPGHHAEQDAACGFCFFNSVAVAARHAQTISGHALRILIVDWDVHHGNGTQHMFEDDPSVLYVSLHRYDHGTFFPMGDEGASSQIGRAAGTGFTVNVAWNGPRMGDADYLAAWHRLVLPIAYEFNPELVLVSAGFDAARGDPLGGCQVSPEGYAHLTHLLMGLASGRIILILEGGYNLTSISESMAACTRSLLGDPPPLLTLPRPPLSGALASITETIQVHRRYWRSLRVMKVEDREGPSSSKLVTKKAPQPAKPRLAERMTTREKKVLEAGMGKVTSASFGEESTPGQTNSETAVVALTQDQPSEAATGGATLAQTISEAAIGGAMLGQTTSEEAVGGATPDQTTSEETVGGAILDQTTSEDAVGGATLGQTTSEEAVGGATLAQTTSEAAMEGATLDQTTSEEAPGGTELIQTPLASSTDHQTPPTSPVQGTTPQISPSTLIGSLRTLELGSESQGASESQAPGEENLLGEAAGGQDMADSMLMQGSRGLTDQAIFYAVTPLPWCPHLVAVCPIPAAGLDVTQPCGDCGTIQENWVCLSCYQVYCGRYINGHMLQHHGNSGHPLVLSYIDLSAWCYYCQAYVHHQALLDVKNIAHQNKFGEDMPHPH
The assay can be described thus: Inhibition of recombinant human N-terminal GST-tagged HDAC6 (1 to 1215 residues) expressed in Sf9 insect cells using Z-Lys(Ac)-AMC as fluorogenic substrate incubated for 90 mins by microplate reader analysis.

Assay [3] addresses Histone deacetylase 2 (Homo sapiens, UniProt Q92769). The assay can be described thus: Inhibition of recombinant human C-terminal FLAG-tagged HDAC2 (1 to 488 residues) expressed in Sf9 insect cells using Z-Lys(Ac)-AMC as fluorogenic substrate incubated for 90 mins by microplate reader analysis. The method, boiled down: (§1)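 Compound incubated with ZMAL (Z-Lys(Ac)-AMC; 21.43 μM solution) and enzyme at 37 °C for 90 min. Trypsin (0.4 mg/mL) added, 30 min at 37 °C. […] Duplicates, ≥2 independent experiments. SI = IC50 (HDAC2 or 3)/IC50 (HDAC6).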

In assay [4] the test system is HL-60. Put plainly: cells. Format: functional, cell-based. The following applies: Homo sapiens, HL-60, 72 h.
Assay [5] has as its target T2, Histone deacetylase (Homo sapiens) (UniProt Q13547+O15379+Q9UBN7+Q92769+Q9UQL6+Q8WUI4+Q9BY41+Q96DB2+P56524+Q9UKV0+Q969S8). Put plainly: Inhibition of HDAC in human HL-60 cells assessed as increase in Ac-H3 levels incubated for 24 hrs by immunoblot analysis. Conditions: dose lower […], dose upper 296.0 nM, DDE = dose-dependent effect. Format: cell-based.
Assay [6] has as its system Jurkat. The assay can be described thus: cells. Format: functional, cell-based. The following applies: Homo sapiens, 72 h.
Assay [7] relates to HAL-01. The assay can be described thus: cells. Format: functional, cell-based. Conditions: Homo sapiens, HAL-01, 72 h.
Assay [8] deals with HL-60. Put plainly: Induction of apoptosis in human HL-60 cells assessed as increase in total apoptotic cells at 1 to 5 uM incubated for 48 hrs by annexin V and propidium iodide staining based flow cytometry analysis. The class given is functional, cell-based. Conditions: dose 1-5 µM. A digest of the protocol: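 HL60 cells (RPMI 1640 GlutaMax, 10-20% FCS, 37°C, 5% CO₂) exposed to compound or control at 1 or 5 μM for 48 h, then stained with annexin V and propidium iodide and analysed by flow cytometry; n=3.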
In general terms: A flow cytometer gives signals particle by particle.

Assay [9] addresses T2, Histone deacetylase (Homo sapiens). The assay can be described thus: Inhibition of HDAC in human HL-60 cells assessed as increase in alpha tubulin acetylation incubated for 24 hrs by immunoblot analysis. The class given is cell-based. Conditions: dose lower […], dose upper 296.0 nM, DDE = dose-dependent effect.
Assay [10] has as its target Histone deacetylase 3/Nuclear receptor corepressor 2 (HDAC3/NCoR2) (Homo sapiens, UniProt O15379). The assay can be described thus: Inhibition of C-terminal His-tagged recombinant human HDAC3 (1 to 428 residues)/N-terminal GST-tagged recombinant human NCoR2 (395 to 489 residues) co-expressed in Sf9 cells using Z-Lys(Ac)-AMC as fluorogenic substrate incubated for 90 mins by microplate reader analysis. A digest of the protocol: as §1

Assay [11] concerns the target T2, Histone deacetylase (Homo sapiens). The assay can be described thus: Inhibition of HDAC in human HL-60 cells assessed as increase in Ac-H3 levels at 0.15 uM incubated for 24 hrs in presence of DNA methyltransferase inhibitor, decitabine by immunoblot analysis. The class given is cell-based. A digest of the protocol:
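HL60 cells treated for 24 h with compound alone or combined with decitabine at indicated concentrations. Acetylated H3 detected by immunoblotting.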

In assay [12] the test system is HL-60. Put plainly: Synergistic cytotoxicity against human HL-60 cells assessed as increase in synergy score at 0.1 to 2 uM incubated for 72 hrs in presence of DNA methyltransferase inhibitor, decitabine by CellTiter-Glo luminescent assay. Format: functional, cell-based. The following applies: dose 0.1-2 µM. The method, boiled down: (§2)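 AML cells treated 72 h in an 8×8 dose matrix: compound 0.1–2 μM and decitabine 0.25–10 μM, logarithmically spaced. Viability by CellTiter-Glo luminescence. Synergy scored with the ZIP model in SynergyFinder.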
(In ATP-based viability assays light output follows the ATP content of the culture.)

Assay [13] deals with MOLM-13. The assay can be described thus: Synergistic cytotoxicity against human MOLM-13 cells assessed as increase in synergy score at 0.1 to 2 uM incubated for 72 hrs in presence of […] inhibitor, decitabine by CellTiter-Glo luminescent assay. Format: functional, cell-based. The following applies: dose 0.1-2 µM. A digest of the protocol: as §2
Assay [14] concerns the target Histone deacetylase 4 (Homo sapiens, UniProt P56524). Put plainly: Inhibition of recombinant human N-terminal GST-tagged/C-terminal His-tagged HDAC4 (627 to 1084 residues) expressed in baculovirus infected Sf9 insect cells using Boc-Lys (trifluoroacetyl)-AMC as substrate incubated for 90 mins by microplate reader analysis. The method, boiled down: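 HDAC4 enzyme in Tris-HCl pH 8.0 buffer with NaCl, KCl, MgCl₂ and 0.1 mg/mL BSA, max. 1% DMSO. Trypsin (1.0 mg/mL) added, 30 min. Three-parameter log(inhibitor) fit. Duplicates, ≥2 experiments, mean ± SD. SI = IC50 HDAC4/IC50 HDAC6.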

Assay [15] concerns the target T2, Histone deacetylase (Homo sapiens). Put plainly: Inhibition of HDAC in human HL-60 cells assessed as increase in alpha tubulin acetylation at 6 to 36 uM incubated for 24 hrs by immunoblot analysis. Format: cell-based. The following applies: dose 6-36 µM. For orientation: In western blotting, separated proteins are transferred to a membrane and probed.

Calls of active or inactive are those of the source. No cut-off for these calls is given here.

Histone deacetylase 2, sequence (Q92769 whole entry, the tested form may be a part): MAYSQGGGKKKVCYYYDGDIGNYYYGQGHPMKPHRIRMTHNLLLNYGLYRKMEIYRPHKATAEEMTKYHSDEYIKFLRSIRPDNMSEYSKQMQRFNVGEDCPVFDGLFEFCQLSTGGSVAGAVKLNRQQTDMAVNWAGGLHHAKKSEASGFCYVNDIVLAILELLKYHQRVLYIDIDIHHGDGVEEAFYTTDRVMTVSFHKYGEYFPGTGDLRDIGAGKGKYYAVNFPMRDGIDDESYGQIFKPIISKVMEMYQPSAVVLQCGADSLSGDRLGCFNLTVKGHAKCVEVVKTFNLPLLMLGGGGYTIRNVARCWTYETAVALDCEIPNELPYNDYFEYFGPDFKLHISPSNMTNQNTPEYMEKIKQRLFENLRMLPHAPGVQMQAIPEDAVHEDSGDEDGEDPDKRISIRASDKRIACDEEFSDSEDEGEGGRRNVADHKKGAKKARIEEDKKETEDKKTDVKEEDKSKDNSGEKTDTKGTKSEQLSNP
Histone deacetylase 3/Nuclear receptor corepressor 2 (HDAC3/NCoR2), sequence (O15379 whole entry, the tested form may be a part): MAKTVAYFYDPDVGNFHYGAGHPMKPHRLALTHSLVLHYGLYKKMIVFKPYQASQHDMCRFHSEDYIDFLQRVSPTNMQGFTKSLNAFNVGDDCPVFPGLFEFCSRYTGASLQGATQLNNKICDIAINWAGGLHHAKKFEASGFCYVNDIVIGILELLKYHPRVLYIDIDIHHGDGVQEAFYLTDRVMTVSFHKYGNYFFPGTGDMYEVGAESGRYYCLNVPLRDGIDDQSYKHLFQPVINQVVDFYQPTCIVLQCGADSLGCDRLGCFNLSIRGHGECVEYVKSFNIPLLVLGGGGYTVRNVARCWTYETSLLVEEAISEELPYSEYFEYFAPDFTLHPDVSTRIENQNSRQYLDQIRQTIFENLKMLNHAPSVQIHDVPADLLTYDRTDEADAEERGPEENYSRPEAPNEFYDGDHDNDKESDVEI
Histone deacetylase 3/Nuclear receptor corepressor 2 (HDAC3/NCoR2), sequence (Q9Y618 whole entry, further chain, the tested form may be a part): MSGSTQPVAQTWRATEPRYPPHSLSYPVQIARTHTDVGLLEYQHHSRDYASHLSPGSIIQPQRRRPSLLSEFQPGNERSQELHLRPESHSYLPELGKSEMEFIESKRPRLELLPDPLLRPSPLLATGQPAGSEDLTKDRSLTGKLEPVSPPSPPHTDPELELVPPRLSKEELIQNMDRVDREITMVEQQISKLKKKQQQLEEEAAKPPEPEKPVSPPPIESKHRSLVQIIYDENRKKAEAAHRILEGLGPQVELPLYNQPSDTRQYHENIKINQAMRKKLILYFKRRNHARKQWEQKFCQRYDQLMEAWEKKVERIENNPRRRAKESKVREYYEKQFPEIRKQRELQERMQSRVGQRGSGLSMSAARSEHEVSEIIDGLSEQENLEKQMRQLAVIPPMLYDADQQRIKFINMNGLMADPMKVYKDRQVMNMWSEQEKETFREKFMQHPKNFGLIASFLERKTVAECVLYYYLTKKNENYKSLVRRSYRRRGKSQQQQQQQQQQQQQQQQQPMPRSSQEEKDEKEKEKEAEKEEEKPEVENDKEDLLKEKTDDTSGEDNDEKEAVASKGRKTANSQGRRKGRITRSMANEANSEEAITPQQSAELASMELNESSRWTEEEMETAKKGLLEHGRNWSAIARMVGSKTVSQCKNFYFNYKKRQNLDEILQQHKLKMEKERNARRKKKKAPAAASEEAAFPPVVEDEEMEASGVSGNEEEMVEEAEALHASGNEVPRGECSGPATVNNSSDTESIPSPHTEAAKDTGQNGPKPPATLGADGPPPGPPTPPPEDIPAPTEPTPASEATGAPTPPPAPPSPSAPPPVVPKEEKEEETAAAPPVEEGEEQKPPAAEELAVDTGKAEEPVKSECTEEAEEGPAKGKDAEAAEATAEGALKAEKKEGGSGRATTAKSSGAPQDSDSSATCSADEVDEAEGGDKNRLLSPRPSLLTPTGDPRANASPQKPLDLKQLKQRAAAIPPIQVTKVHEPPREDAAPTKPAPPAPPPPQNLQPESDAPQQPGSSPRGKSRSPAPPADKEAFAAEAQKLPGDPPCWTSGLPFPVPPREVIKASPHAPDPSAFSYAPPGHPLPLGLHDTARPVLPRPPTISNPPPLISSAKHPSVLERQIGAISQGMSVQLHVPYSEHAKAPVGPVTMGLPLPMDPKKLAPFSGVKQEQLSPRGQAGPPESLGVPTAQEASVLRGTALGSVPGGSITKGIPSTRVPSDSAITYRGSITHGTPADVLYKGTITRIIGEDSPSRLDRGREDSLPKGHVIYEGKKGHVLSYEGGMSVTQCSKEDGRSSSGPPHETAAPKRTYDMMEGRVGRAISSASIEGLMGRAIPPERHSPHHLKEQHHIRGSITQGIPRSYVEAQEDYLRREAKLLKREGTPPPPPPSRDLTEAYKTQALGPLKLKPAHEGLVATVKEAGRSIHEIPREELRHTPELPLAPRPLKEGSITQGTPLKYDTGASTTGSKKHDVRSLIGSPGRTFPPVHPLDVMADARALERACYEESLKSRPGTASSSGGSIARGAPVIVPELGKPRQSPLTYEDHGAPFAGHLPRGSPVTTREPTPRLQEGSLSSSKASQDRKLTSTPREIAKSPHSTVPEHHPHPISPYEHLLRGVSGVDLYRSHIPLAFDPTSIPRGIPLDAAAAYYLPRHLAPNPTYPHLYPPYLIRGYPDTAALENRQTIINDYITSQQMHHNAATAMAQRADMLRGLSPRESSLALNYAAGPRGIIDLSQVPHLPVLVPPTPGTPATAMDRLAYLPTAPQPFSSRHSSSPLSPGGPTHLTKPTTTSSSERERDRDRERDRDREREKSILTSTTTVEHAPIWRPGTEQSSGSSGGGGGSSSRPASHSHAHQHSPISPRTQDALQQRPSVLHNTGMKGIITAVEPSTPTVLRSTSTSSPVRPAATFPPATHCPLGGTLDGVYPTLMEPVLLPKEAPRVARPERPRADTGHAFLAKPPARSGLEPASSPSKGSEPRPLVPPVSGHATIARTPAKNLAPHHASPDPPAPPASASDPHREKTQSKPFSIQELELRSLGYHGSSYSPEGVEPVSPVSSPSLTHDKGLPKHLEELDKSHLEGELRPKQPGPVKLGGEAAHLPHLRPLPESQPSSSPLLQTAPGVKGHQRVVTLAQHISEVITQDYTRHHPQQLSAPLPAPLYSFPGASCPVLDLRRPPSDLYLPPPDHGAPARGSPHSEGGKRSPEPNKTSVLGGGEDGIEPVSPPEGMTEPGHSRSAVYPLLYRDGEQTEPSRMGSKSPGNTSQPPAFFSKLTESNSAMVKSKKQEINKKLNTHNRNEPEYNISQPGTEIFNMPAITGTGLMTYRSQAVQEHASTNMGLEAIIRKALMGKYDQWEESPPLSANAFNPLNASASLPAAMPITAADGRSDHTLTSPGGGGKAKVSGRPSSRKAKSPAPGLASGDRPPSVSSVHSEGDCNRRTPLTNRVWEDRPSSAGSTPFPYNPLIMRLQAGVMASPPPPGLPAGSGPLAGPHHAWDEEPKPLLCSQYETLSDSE
Histone deacetylase 4, sequence (P56524 whole entry, the tested form may be a part): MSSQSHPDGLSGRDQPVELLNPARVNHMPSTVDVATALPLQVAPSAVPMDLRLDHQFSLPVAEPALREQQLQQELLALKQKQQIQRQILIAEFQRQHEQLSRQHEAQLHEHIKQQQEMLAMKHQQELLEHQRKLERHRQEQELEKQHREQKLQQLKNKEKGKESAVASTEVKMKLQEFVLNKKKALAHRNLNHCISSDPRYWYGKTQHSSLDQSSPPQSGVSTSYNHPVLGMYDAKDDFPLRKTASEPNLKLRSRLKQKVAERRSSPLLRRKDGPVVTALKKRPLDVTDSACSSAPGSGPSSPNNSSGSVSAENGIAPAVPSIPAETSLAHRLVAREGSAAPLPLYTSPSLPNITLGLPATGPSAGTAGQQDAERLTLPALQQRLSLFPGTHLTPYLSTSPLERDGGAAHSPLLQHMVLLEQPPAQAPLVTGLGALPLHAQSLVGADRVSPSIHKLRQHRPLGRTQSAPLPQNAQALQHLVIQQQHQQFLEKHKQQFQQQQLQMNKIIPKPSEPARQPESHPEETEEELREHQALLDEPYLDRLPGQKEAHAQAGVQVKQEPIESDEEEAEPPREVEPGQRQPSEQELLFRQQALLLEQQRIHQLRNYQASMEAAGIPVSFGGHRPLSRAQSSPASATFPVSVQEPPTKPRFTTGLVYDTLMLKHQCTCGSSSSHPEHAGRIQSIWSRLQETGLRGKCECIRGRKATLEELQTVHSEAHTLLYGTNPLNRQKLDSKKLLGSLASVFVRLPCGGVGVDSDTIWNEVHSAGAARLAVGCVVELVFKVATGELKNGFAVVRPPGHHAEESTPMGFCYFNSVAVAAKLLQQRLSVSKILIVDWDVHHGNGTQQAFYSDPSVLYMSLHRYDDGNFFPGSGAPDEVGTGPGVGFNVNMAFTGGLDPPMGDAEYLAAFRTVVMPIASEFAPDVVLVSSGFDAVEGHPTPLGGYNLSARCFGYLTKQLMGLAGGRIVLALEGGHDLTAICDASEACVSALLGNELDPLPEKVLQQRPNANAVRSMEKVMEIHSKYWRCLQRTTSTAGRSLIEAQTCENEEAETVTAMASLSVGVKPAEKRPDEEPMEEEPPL

As for `CN(C)c1ccc(C(=O)N(CC(=O)NC2CCCCC2)Cc2ccc(C(=O)NO)cc2F)cc1`, the IC50 in [1] was determined as 66 nM; in [2], 16 nM.

Regarding `COc1ccccc1C(=O)N(CC(=O)NC(C)(C)C)Cc1ccc(C(=O)NO)cc1`, the results for the concentration for half-maximal inhibition (IC50) in assay [1] (sf9) and in assay [2] (sf9) were 3110 nM and 38 nM, respectively.

In the case of `Cc1cc(C)cc(C(=O)N(CC(=O)NC2CCCCC2)Cc2ccc(C(=O)NO)cc2)c1`, the IC50 was found to be 249 nM in assay [1] and 40 nM in assay [2].

As for `Cc1cc(C)cc(C(=O)N(CC(=O)NC2CCCCC2)Cc2ccc(C(=O)NO)cc2F)c1`, the IC50 in assay [2] amounted to 20 nM.

Take `CC(C)(C)NC(=O)CN(Cc1ccc(C(=O)NO)cc1F)C(=O)c1ccccc1Cl`: the IC50 in [1] amounted to 3470 nM; in assay [2] it was 21 nM.

Turning to `CN(C)c1ccc(C(=O)N(CC(=O)NCc2ccccc2)Cc2ccc(C(=O)NO)cc2)cc1`, the values for the IC50 in assay [1] and in assay [2] were 5 nM and 11 nM, respectively.

In the case of `CC(C)(C)NC(=O)CN(Cc1ccc(C(=O)NO)cc1F)C(=O)c1ccccc1F`, the figures for the IC50 in assay [1] and in assay [2] were 1180 nM and 26 nM, respectively.

Consider `CN(C)c1ccc(C(=O)N(CC(=O)NCc2ccccc2)Cc2ccc(C(=O)NO)cc2F)cc1`, for which the IC50 in assay [3] came out at 14 nM; in assay [3] (record 2), 14 nM; in [4], 218 nM; in assay [6], 285 nM; in assay [7], 375 nM; in assay [10], 21 nM. The IC50 in [1] was 13 nM. Also, the inhibition entry in [5] and in [9] was “Dde” each time. The outcome in [8], in assay [12] and in assay [13] was Active. Moreover, the inhibition result in assay [11] was “Active”.

For the compound `CN(C)c1ccc(C(=O)N(CC(=O)NC(C)(C)C)Cc2ccc(C(=O)NO)cc2F)cc1`, the results for the IC50 in assay [1] and in assay [2] were 158 nM and 20 nM, respectively.

Turning to `CC(C)(C)NC(=O)CN(Cc1ccc(C(=O)NO)cc1F)C(=O)c1ccccc1C(F)(F)F`, the IC50 in assay [6] was greater than 25000 nM; in assay [7], greater than 25000 nM; in assay [1], 2330 nM; in assay [2], 27 nM.

With `CC(C)c1ccccc1C(=O)N(CC(=O)NC(C)(C)C)Cc1ccc(C(=O)NO)cc1F`, the IC50 is greater than 10000 nM in assay [14]; 4480 nM in assay [3]; greater than 25000 nM in assay [6]; greater than 25000 nM in [7]; 8350 nM in assay [10]; 8010 nM in [1]. For the same compound, the result in assay [8] was Active. For the same compound, the inhibition result in [15] is “Active”.

Consider `O=C(CN(Cc1ccc(C(=O)NO)cc1F)C(=O)c1ccccc1C(F)(F)F)NC1CCCCC1`, for which the results for the IC50 in [6] and in assay [1] were greater than 25000 nM and 1450 nM, respectively.

On to `COc1ccccc1C(=O)N(CC(=O)NC(C)(C)C)Cc1ccc(C(=O)NO)cc1F`, for which the results for the IC50 in assay [7], in [1] and in assay [2] were greater than 25000 nM, 1750 nM and 17 nM, respectively.

On to `O=C(CN(Cc1ccc(C(=O)NO)cc1F)C(=O)c1ccccc1F)NC1CCCCC1`, for which the IC50 in assay [2] worked out at 18 nM.

On to `Cc1cc(C)cc(C(=O)N(CC(=O)NCc2ccccc2)Cc2ccc(C(=O)NO)cc2F)c1`, for which the IC50 stood at 9150 nM in [4]; 6230 nM in assay [6]; 2750 nM in assay [7]; 77 nM in [1]; 13 nM in assay [2].

As for `Cc1ccccc1C(=O)N(CC(=O)NC(C)(C)C)Cc1ccc(C(=O)NO)cc1F`, the IC50 in assay [1] was determined as 1750 nM; in assay [2] it was 27 nM.

As for `O=C(NO)c1ccc(CC(=O)N(CCO)c2ccccc2)cc1`, the IC50 worked out at 11300 nM in assay [4], 16100 nM in assay [6] and 13900 nM in [7].

Regarding `Cc1ccccc1C(=O)N(CC(=O)NC1CCCCC1)Cc1ccc(C(=O)NO)cc1F`, the IC50 is 938 nM in assay [1] and 18 nM in [2].

With `Cc1ccccc1C(=O)N(CC(=O)NC(C)(C)C)Cc1ccc(C(=O)NO)cc1`, the figures for the IC50 in assay [1] (sf9) and in assay [2] (sf9) were 2410 nM and 51 nM, respectively.

Take `COc1ccccc1C(=O)N(CC(=O)NC1CCCCC1)Cc1ccc(C(=O)NO)cc1F`: the half-maximal inhibitory concentration (IC50) in assay [7] is greater than 25000 nM; in [1], 1500 nM; in assay [2], 20 nM.

`Cc1cc(C)cc(C(=O)N(CC(=O)NC(C)(C)C)Cc2ccc(C(=O)NO)cc2F)c1`: the values for the IC50 in [1] and in [2] were 573 nM and 24 nM, respectively.

The IC50 is the point on the concentration scale where inhibition reaches its midpoint.
